Results from PMC3240686 (Journal of medicinal chemistry, 2011).
One block for each molecule: values may come before it.

Key:
[1] = tested on: carrageenan-induced thermal hyperalgesia; assay: Carrageenan-induced thermal hyperalgesia; format: in vivo; conditions: rats; for block of development of carrageenan-induced hyperalgesia, i.p.: i.p. injection 10 mg/kg; for block of development of carrageenan-induced hyperalgesia, i.p. / block of carrageenan-induced hyperalgesia, oral: 30 min before carrageenan, n=3; for antihyperalgesic effect and its duration: oral 100 mg/kg, n=2, time post-carrageenan; for activity at inhibiting hyperalgesia: carrageenan model
In short: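 Under light CO2 (80%)/O2 (20%) anaesthesia, rats received subplantar 1% carrageenan in saline (vehicle: saline) into the right hindpaw. For prophylactic dosing, drug or vehicle was given by gavage or i.p. 30 min before carrageenan. Heat hyperalgesia was measured by the Hargreaves plantar test, with an infrared stimulus from below and a 20 s cut-off. The read-out was change in paw-withdrawal latency (s).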

[2] = Observed acute toxicity in the carrageenan hyperalgesia studies; format: in vivo, rats
[3] = Relative lipophilicity by reversed phase HPLC retention factors; format: physicochemical; conditions: relative to parent compound 7, isocratic conditions
[4] = tested on: mechano-allodynia after CCI of the sciatic nerve; assay: Chronic constriction injury; format: in vivo; conditions: mice
[5] = octanol-water, slow stir method
[6] = Cyclic voltammetry in CH2Cl2; format: physicochemical
[7] = dose 300 mg/kg, 2 h time point, n=6

Molecule: CC[n+]1ccccc1-c1c2nc(c(-c3cccc[n+]3CC)c3ccc([n-]3)c(-c3cccc[n+]3CC)c3nc(c(-c4cccc[n+]4CC)c4ccc1[n-]4)C=C3)C=C2.[Mn+3] [Mn(III)-TE-2-PyP^5+, Mn(III) meso-tetrakis[(N-ethyl)pyridinium-2-yl]porphyrin (5+), reference compound]
block of development of carrageenan-induced hyperalgesia, i.p. [1]: blocked the development of carrageenan-induced hyperalgesia | block of carrageenan-induced hyperalgesia, oral ([1]; oral gavage 100 mg/kg): only 7 is able to block hyperalgesia when given orally | mortality ([2]; i.p., 3 fold higher dose than the one required to block hyperalgesia): 100%

relative lipophilicity by RPHPLC retention factor [3]: progressively more lipophilic
Molecule: Mn(III)-5,15-bis(4-isobutyryloxymethyl)phenyl-TCHP [Compound 16c]
antihyperalgesic effect and its duration [1]: potent anti-hyperalgesic action out to the 5 hour time point

Molecule: Mn(III)-TCHP Chloride [Compound 7]
effect on withdrawal responses of contralateral paws ([4]; oral 10–100 mg/kg): no effect | reversal of neuropathic pain (mechano-allodynia) ([4]; oral 10–100 mg/kg at time of peak mechano-allodynia, n=4): rapid, dose-dependent and near-to-maximal reversal of neuropathic pain within 1h post-dosing | 95% CI of ED50 ([4]; oral, at time of peak reversal, n=4): 15.64 to 51.67 mg/kg/day | ED50, reversal of mechano-allodynia ([4]; oral, day 7 after CCI, at time of peak reversal, n=4): 28 mg/kg | reversal of established hyperalgesia: pain at 1 h after dosing ([1]; 100 mg/kg oral gavage at 3 h post carrageenan, 4 hour time point): pain was substantially reduced | block of development of carrageenan-induced hyperalgesia, i.p. [1]: blocked the development of carrageenan-induced hyperalgesia | block of carrageenan-induced hyperalgesia, oral ([1]; oral gavage 100 mg/kg): able to block hyperalgesia when given orally | % inhibition of hyperalgesia ([1]; oral gavage 100 mg/kg, for 2 h): ~100% | inhibitory effect at late time ([1]; oral gavage 100 mg/kg, out to 5 h): substantial inhibitory effect maintained out to 5 h | acute toxicity ([2]; doses at least 6–8 fold higher than the one needed to block hyperalgesia): no observable acute toxicities | LogP [5]: 3.77

Molecule: CC(=O)Nc1ccc(O)cc1 [acetaminophen, reference compound]
% inhibition of hyperalgesia [1, 7]: 20±4%

Molecule: Mn(III)-5, 10, 15, 25-tetrakis-phenyl-TCHP Chloride [Compound 12]
activity at inhibiting hyperalgesia [1]: active at inhibiting hyperalgesia

Molecule: CC(C)Cc1ccc(C(C)C(=O)O)cc1 (centres unmarked) [ibuprofen, reference compound]
% inhibition of hyperalgesia [1, 7]: 99±5%

Molecule: Mn(III)-5,15-bis(4-hydroxymethyl)phenyl-TCHP [Compound 15]
antihyperalgesic effect and its duration [1]: excellent potency out to the 5 hour time point | relative lipophilicity by RPHPLC retention factor [3]: substantially less lipophilic than parent compound 7

Molecule: CC(=O)Oc1ccccc1C(=O)O [aspirin, reference compound]
% inhibition of hyperalgesia [1, 7]: 50±6%

reversible (presumably porphyrin-based) oxidation potential ([6]; cyclic voltammetry in CH2Cl2): 0.89 V. vs. ferrocene | Mn(II/III) couple ([6]; cyclic voltammetry in CH2Cl2, chemically reversible): −0.79 V vs. ferrocene
Molecule: Mn(III)-5,15-di-phenyl-TCHP Chloride [Compound 10]
activity at inhibiting hyperalgesia [1]: active at inhibiting hyperalgesia

relative lipophilicity by RPHPLC retention factor [3]: progressively more lipophilic
Molecule: Mn(III)-5,15-bis(4-propionyloxymethyl)phenyl-TCHP [Compound 16b]
antihyperalgesic effect and its duration [1]: strong antihyperalgesic effect out to 3 hours with a decline in this effect occurring in the 4–5 hour time period

Molecule: Mn(III)-5,15-bis(4-acetoxymethyl)phenyl-TCHP [Compound 16a]
antihyperalgesic effect and its duration [1]: strong antihyperalgesic effect out to 2 hours post-carrageenan but the effect was lost at 3 hours | relative lipophilicity by RPHPLC retention factor [3]: progressively more lipophilic
